Screens from PubChem BioAssay.
Hits are enriched below; roughly 2.9% of the tested compounds scored in any of these assays.
ABHD5 PLIN5 PPI = ABHD5-PLIN5 interaction inhibitors, primary screen, cell lysate, split luciferase complementation, luminescence. Split G. princeps luciferase complementation, 4 h. inhibition, % at 4 µM. actives 0.78% (n = 360,000). AID 602281, 2012;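 active means inhibition above the mean inhibition across every tested compound plus 3 SD, cut at about 22% in these data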
APOBEC3A inh = APOBEC3A ssDNA deaminase inhibitors, primary screen, selectivity assay for APOBEC3G inhibitor project, biochemical, FAM/TAMRA oligo cleavage fluorescence; recombinant A3A, FAM/TAMRA ssDNA deamination fluorescence; inhibition, % at 20 µM; actives 0.41% (n = 330,000);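 active means at least 40% inhibition at 20 µM here, with at most 30% in a related deaminase screen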
Target sequence (P31941 whole entry, looked up): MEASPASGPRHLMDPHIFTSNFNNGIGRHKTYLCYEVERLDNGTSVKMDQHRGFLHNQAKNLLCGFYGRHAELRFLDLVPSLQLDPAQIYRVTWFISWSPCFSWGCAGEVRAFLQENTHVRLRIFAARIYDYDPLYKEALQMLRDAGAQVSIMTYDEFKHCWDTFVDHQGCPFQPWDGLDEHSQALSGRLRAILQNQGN
APOBEC3G inh = APOBEC3G DNA deaminase inhibitors, primary screen, biochemical, fluorescence, single-stranded DNA substrate, uHTS. inhibition, % at 20 µM. DNA dC->dU-editing enzyme APOBEC-3G (Homo sapiens), Q9HC16. AID 493012, 2011. actives 0.28% (n = 330,000). recombinant A3G, ssDNA deamination FAM/TAMRA fluorescence;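 active means inhibition of at least 40% at 20 µM, with no more than 30% in the related APOBEC3A deaminase screen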
core dimer inh = inhibitors of HCV core protein dimerization, primary screen, biochemical, TR-FRET, high-throughput. TR-FRET GST/Flag-core106 dimerization, 1536-well. actives 0.33% (n = 300,000). inhibition, % at 5 µM;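 active means inhibition above the mean of all tested compounds plus 3 SD, set per screening campaign, cut at about 45% in these data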
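Assay system: GST-tagged and Flag-tagged HCV core protein residues 1-106 / Times: compound-protein-antibody incubation 4 h at 22.5 °C / Signal: time-resolved FRET, ex 340 nm, em 617 and 671 nm / Evaluation: % inhibition based on acceptor/donor emission ratio / Benchmarks: wells lacking GST-core106 and wells with excess unlabelled core106 / Repeats: singlicate, one well per compound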
NS3 helicase inh = inhibitors of HCV NS3 helicase, primary screen, biochemical, Cy5 molecular beacon fluorescence | Hepatitis C virus NS3 helicase | NS3 helicase DNA unwinding | inhibition, % at 10.9 µM | actives 0.56% (n = 290,000);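 active means inhibition above the mean of all tested compounds plus 3 SD, set per campaign, cut at about 35% in these data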
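System: HCV NS3 helicase fragment; control set: DMSO and thioflavine S; technique: Cy5 fluorescence at 0 and 60 min, beacon hairpin quenching; reagent: beacon DNA duplex substrate plus ATP; replicates: singlicate; schedule: 1 h reaction at 25 °C, ATP-initiated; medium: MOPS buffer pH 6.5 with MgCl2, DTT, Tween20, BSA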
PRMT1 inh = PRMT1 methyltransferase inhibitors, primary screen, biochemical, fluorescence polarization; recombinant PRMT1, activity-based probe fluorescence polarization; inhibition, % at 2.79 µM; actives 1.3% (n = 370,000); AID 652257, 2013;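 active means inhibition above about 21% made by adding two undisclosed values, limit read from the data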
Target sequence (Q99873 whole entry, looked up): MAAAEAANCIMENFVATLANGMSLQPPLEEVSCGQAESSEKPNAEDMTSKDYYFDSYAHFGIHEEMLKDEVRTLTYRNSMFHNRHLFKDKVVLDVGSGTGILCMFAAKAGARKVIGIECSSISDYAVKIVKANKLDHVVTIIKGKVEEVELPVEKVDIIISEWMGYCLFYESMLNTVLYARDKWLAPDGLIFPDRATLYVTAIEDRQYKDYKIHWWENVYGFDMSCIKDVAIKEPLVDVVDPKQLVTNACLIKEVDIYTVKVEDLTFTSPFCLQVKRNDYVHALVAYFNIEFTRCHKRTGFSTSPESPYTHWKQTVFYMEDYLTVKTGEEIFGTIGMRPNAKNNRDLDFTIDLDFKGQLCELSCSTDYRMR
APOBEC3G confirm = APOBEC3G deaminase inhibitor retest, confirmation, biochemical, fluorescence, single-stranded DNA substrate, single concentration; shares compounds with APOBEC3G inh; recombinant A3G ssDNA deaminase, UDG/FAM-TAMRA fluorescence; inhibition, % at 20 µM; actives 72% (n = 890);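 active means inhibition reaching a set limit in any replicate at 20 µM, the limit being 80% of the first screen's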
UDG A3G counter = E. coli UDG inhibitors, confirmation, counter-screen for APOBEC3G inhibitor project, biochemical, single concentration, fluorescence, FAM/TAMRA oligo | UDG counterscreen | AID 504715, 2011 | shares compounds with APOBEC3G inh | 710 tested, under 10 active | inhibition, % at 20 µM;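 active means compounds giving 40% or more inhibition at 20 µM in any one of the three replicates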;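 further: inhibitors lower the FAM signal released by uracil excision and alkaline cleavage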
ABHD5 PLIN5 conf = ABHD5-PLIN5 interaction inhibitors, confirmation, biochemical, luminescence. shares compounds with ABHD5 PLIN5 PPI. inhibition, % at 4 µM. actives 67% (n = 2,200). AID 651612, 2012; in the data active means inhibition above about 23%
HNF4 split-luc = HNF4 dimerization inhibitors, counter-screen for ABHD5-PLIN5 interaction inhibitor project, biochemical, split-luciferase complementation, luminescence; shares compounds with ABHD5 PLIN5 PPI; inhibition, % at 4 µM; actives 77% (n = 2,200);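 active means mean inhibition across replicate wells exceeding the computed hit threshold, cut at about 13% in these data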;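 further: light from luciferase halves that rejoin when HNF4 fusion proteins dimerize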
PRMT1 inh conf = PRMT1 methyltransferase inhibitors, confirmation, biochemical, fluorescence polarization, triplicate; shares compounds with PRMT1 inh; inhibition, % at 2.79 µM; recombinant His-PRMT1, activity-based probe fluorescence polarization; actives 42% (n = 3,300);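 active means mean inhibition across replicates above the hit cutoff derived for the earlier primary screen, cut at about 22% in these data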
Of the large screens only hits and unclear results are named; the others gave an inactive call (follow-up assays come after a bar, where shown).

CC[C@]12c3[nH]c4ccccc4c3CCN1C(=O)C(CC(=O)NCCCN(C)C)C[C@@H]2C(=O)N1CCN(C(=O)c2ccco2)CC1 (some centres undefined)	none (no result: core dimer inh, NS3 helicase inh)
Cc1ccc(CN(Cc2ccccc2)C(=S)NCC(=O)NCc2cccnc2)o1	APOBEC3G inh 45, PRMT1 inh 33 | APOBEC3G confirm inactive | UDG A3G counter inactive | PRMT1 inh conf inactive
Cc1ccc(CNC(=O)C2CCN(S(=O)(=O)c3c(C)noc3/C=C/N(C)C)CC2)cc1	none
O=C1C(=C(c2ccccc2)N2CCOCC2)Cc2ccccc21	ABHD5 PLIN5 PPI 81.5 (no result: APOBEC3A inh, APOBEC3G inh, core dimer inh, NS3 helicase inh) | ABHD5 PLIN5 conf 97.5 | HNF4 split-luc 94.9
CC1=C(C(=O)Nc2ccccc2)C(c2ccc(C)o2)n2c(s/c(=C/c3ccccc3)c2=O)=N1 (centres undefined)	none
O=c1c2ccccc2sn1-c1ccc(F)cc1	ABHD5 PLIN5 PPI 70.9, APOBEC3G inh 85.8, PRMT1 inh 84.4 (no result: core dimer inh, NS3 helicase inh) | APOBEC3G confirm 79.8 | UDG A3G counter inactive
S=c1[nH]nc(-c2ccccn2)n1/N=C/c1ccco1	none
O=C(O)CC(Sc1n[nH]c(=S)s1)C(=O)O (centres undefined)	APOBEC3G inh 44, PRMT1 inh 27 | APOBEC3G confirm 60 | UDG A3G counter inactive | PRMT1 inh conf inactive
COc1ccc(C2COc3cc(O)ccc3C2)c(OC)c1O (centres undefined)	none (no result: NS3 helicase inh)
Cn1c(-c2sc3ccccc3c2Cl)n[nH]c1=S	APOBEC3G inh 41 | APOBEC3G confirm 63 | UDG A3G counter inactive
CCN1CCN(C(=S)c2ccc(Cl)cc2)CC1	APOBEC3G inh 68, PRMT1 inh 85 | APOBEC3G confirm 75 | UDG A3G counter inactive | PRMT1 inh conf 90
Cc1ccc(-c2csc(/C=C3/SC(C)C(=O)N3CC(=O)Nc3ccccc3F)n2)cc1 (centres undefined)	none (no result: APOBEC3A inh, APOBEC3G inh, core dimer inh, NS3 helicase inh)
CCNC(=S)N1CCN(Cc2ccc3c(c2)OCO3)CC1	none
C/C=C/c1cnc2c(c1)C(=O)N([C@@H](C)CO)C[C@H](C)[C@@H](CN(C)S(=O)(=O)c1ccc(C)cc1)O2	none (no result: APOBEC3A inh, APOBEC3G inh, core dimer inh, NS3 helicase inh)
Cc1nnsc1C(=O)NNc1ccc(C(C)(C)C)cc1	APOBEC3G inh 52.6 | APOBEC3G confirm inactive | UDG A3G counter inactive
C[n+]1ccccc1/C=C/c1c(F)cccc1F	none (no result: APOBEC3A inh, APOBEC3G inh, core dimer inh)
C/C=C/c1cnc2c(c1)C(=O)N([C@H](C)CO)C[C@@H](C)[C@@H](CN(C)C(=O)NC1CCCC1)O2	none (no result: APOBEC3A inh, APOBEC3G inh, core dimer inh, NS3 helicase inh)
N#Cc1ccc(N=c2ssnc2Cl)cc1	APOBEC3G inh 73, PRMT1 inh 91 | APOBEC3G confirm 91 | UDG A3G counter inactive | PRMT1 inh conf 97
CC(=O)c1sc2nc(-c3cccs3)ccc2c1N	APOBEC3G inh 44, PRMT1 inh 73 | APOBEC3G confirm 31 | UDG A3G counter inactive | PRMT1 inh conf 29
O=S(=O)(Nc1cc(Sc2ncn[nH]2)c(O)c2ccccc12)c1ccccc1	APOBEC3G inh 61, PRMT1 inh 64 (no result: core dimer inh) | APOBEC3G confirm 89 | UDG A3G counter inactive | PRMT1 inh conf 111
c1cncc(-c2cn(C[C@H]3CC[C@@H]([C@@H]4CC[C@H](Cn5cc(-c6cccnc6)nn5)O4)O3)nn2)c1	none
COC(=O)c1ccc(CSc2n[nH]c(=S)s2)o1	APOBEC3G inh 50, PRMT1 inh 27 | APOBEC3G confirm 59 | UDG A3G counter inactive | PRMT1 inh conf inactive
Cc1ccc(N2C(=O)CC(Sc3nccc(C)n3)C2=O)cc1 (centres undefined)	none
O=C1NC(c2ccc3c(c2)OCO3)c2c(-c3ccccc3)n[nH]c21 (centres undefined)	none (no result: ABHD5 PLIN5 PPI, APOBEC3A inh, APOBEC3G inh, core dimer inh, NS3 helicase inh)
Cc1nc(C(F)(F)F)ccc1C(=O)N1CCCC(C)(C(=O)O)C1 (centres undefined)	none (no result: APOBEC3A inh, APOBEC3G inh, core dimer inh, NS3 helicase inh)
Cc1c(Cc2ccc3c(c2)OCO3)sc(NC(=O)C2CC2)c1C(N)=O	APOBEC3G inh 48, PRMT1 inh 30 | APOBEC3G confirm inactive | PRMT1 inh conf inactive
CCN(CC)c1ccc(NC(=O)c2ccccc2)cc1S(=O)(=O)Nc1ccccc1OC	APOBEC3G inh 50, PRMT1 inh 27 | APOBEC3G confirm 48 | UDG A3G counter inactive | PRMT1 inh conf inactive
CCOC(=O)c1ccc(N=c2ssnc2Cl)cc1	APOBEC3G inh 66, PRMT1 inh 78 (no result: core dimer inh) | APOBEC3G confirm 79 | UDG A3G counter inactive | PRMT1 inh conf 89
CC(/C=N/n1c(-c2ccncc2)n[nH]c1=S)=C\c1ccco1	APOBEC3G inh 66, PRMT1 inh 27 | APOBEC3G confirm 90 | UDG A3G counter inactive | PRMT1 inh conf inactive
COC(=O)c1ccc(Sc2ccc(C)cc2)c(N)c1	none
Cc1ccc(-n2c(N)c(C(=O)N3CCN(C)CC3)sc2=S)cc1	APOBEC3G inh 46, PRMT1 inh 86 | APOBEC3G confirm 74 | UDG A3G counter inactive | PRMT1 inh conf 71
COc1ccc(C2CC(=O)N3CN(c4ccc(C)c(Cl)c4)CSC3=C2C#N)cc1 (centres undefined)	APOBEC3G inh 52, PRMT1 inh 44 | APOBEC3G confirm 52 | PRMT1 inh conf 59
